Screening results deposited in PubChem by The Scripps Research Institute Molecular Screening Center.
Hits are enriched below; roughly 4.5% of the tested compounds scored in any of these assays.
TAAR1 antag: antagonists of human TAAR1. actives 1.5% (n = 360,000). CHO RD-HGA16 TAAR1, Fluo-8 calcium fluorescence, antagonist. Q96RJ0. inhibition, % at 3 µM;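 active means inhibition above a per-plate cutoff, the mean inhibition of test compounds on that plate plus 3 SD, cut at about 49% in these data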
Target sequence (Q96RJ0 whole entry, looked up): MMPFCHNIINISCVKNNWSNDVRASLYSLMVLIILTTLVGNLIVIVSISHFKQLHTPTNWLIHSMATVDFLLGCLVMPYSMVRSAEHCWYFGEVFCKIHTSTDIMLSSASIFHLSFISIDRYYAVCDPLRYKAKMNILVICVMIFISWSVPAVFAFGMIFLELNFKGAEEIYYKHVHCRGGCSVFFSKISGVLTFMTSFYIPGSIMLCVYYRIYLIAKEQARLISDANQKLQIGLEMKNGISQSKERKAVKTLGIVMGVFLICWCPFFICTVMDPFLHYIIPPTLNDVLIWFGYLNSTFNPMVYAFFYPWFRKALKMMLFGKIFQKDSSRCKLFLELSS
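Material: CHO RD-HGA16 cells bearing hTAAR1; compound dosing: one-point dosing, 3 µM nominal final; schedule: dye loading 75 min at 37 °C, then 30 min room temperature; measured by: calcium fluorescence with Fluo-8; control set: vehicle and agonist controls; replication: n of 1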
TAAR1 agonist: agonists of human TAAR1; Q96RJ0; CHO RD-HGA16 TAAR1, Fluo-8 calcium fluorescence; vehicle wells 0%, saturating PEA agonist 100%; actives 0.99% (n = 360,000); activation, % at 3 µM;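 active means activation above the mean activation of all test compounds in the run plus 3 SD, cut at about 38% in these data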
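Test system: RD-HGA16 (CHO) cells co-expressing Gα16 and hTAAR1 / Benchmarks: DMSO vehicle as 0%, PEA at EC100 as 100% / Repeats: no replicates (n 1) / Measure: % activation from peak over basal fluorescence ratio, DMSO-to-PEA scaled / Timing: 17-24 h plating, Fluo-8 75 min 37 °C, 30 min RT / Technique: kinetic Fluo-8 calcium fluorescence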
CHO parental Ca: counter-screen: ATP calcium response change in parental CHO cells; parental CHO-K1, ATP-induced calcium, Fluo-8 fluorescence; inhibition, % at 5.6 µM; actives 0.63% (n = 330,000); AID 463079;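 active means inhibition above that plate's mean sample inhibition plus 3 SD, cut at about 26% in these data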
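Test system: untransfected parental CHO cell line. Compound: one dose, 5.6 µM nominal. Detection: intracellular calcium via Fluo-8 no-wash fluorescent dye. Measure: % inhibition. Benchmarks: ATP-challenged DMSO wells low, unchallenged DMSO wells high.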
OX1R antag-1: antagonists of human orexin 1 receptor | inhibition, % at 5 µM | CHO/OX1R cells, Fluo-8 calcium fluorescence, orexin A | AID 434989 | O43613 | actives 0.43% (n = 330,000);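 active means inhibition above its plate's threshold, mean inhibition of all tested compounds on the plate plus 3 SD, cut at about 37% in these data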
GPR7 antagonist: blocks human GPR7 receptor signaling; GPR7-expressing cells, fluorescence antagonist assay; inhibition, % at 4.4 µM; actives 1.1% (n = 290,000); P48145; in the data active means inhibition above about 16%, passing the limit was not always enough;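 further: cells stimulated with the agonist NPW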
Target sequence (P48145 whole entry, looked up): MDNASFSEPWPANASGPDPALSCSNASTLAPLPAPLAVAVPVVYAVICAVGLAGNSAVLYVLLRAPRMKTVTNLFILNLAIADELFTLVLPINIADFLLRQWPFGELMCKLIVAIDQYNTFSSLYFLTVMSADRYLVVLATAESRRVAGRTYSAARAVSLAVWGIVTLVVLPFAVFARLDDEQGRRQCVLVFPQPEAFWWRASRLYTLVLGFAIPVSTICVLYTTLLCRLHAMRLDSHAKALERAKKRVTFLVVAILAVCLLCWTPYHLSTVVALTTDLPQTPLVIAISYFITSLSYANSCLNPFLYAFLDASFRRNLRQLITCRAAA
OX1R antag-2: antagonists of human orexin 1 receptor (OX1R); OX1R-expressing cells, FRET antagonist read-out; inhibition, % at 6.6 µM; actives 1.8% (n = 330,000); AID 485270; in the data active means inhibition mostly above about 38%, no sharp cut-off; inactive means mostly below about 40%
TAAR1 ag confirm: human TAAR1 agonism, confirmed | actives 82% (n = 2,400) | CHO RD-HGA16 TAAR1, Fluo-8 calcium fluorescence; scaled: DMSO 0%, maximal phenethylamine 100% | shares compounds with TAAR1 agonist | activation, % at 3 µM | AID 651783;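 active means activation above a cutoff set at the run's mean compound activation plus 3 SD, cut at about 39% in these data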
Ga16 ag counter: nonselective agonism, TAAR1 counter-screen | shares compounds with TAAR1 agonist | CHO-Ga16 parental, Fluo-8 calcium fluorescence; normalized to maximal ATP response, DMSO zero | activation, % at 3 µM | actives 50% (n = 2,400);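 active means activation above the run cutoff, the mean activation over all tested wells plus 3 SD, cut at about 12% in these data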
TAAR1 desensitize: human TAAR1 agonist that also desensitizes the receptor; actives 46% (n = 2,400); shares compounds with TAAR1 agonist; CHO RD-HGA16 hTAAR1, Fluo-8 calcium, beta-PEA response inhibition; inhibition, % at 3 µM;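 active means inhibition above the run cutoff, the mean inhibition of all test compounds plus 3 SD, cut at about 49% in these data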;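 further: beta-PEA stimulus applied at its EC80; loss of beta-PEA calcium signal after compound pretreatment read as receptor desensitization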
Ga16 nonsel ant: counter-screen for TAAR1 agonists: nonselective Ga16 antagonists; shares compounds with TAAR1 agonist; CHO-Ga16 ATP-induced calcium, Fluo-8 fluorescence; inhibition, % at 3 µM; actives 39% (n = 2,400); AID 651952;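 active means inhibition above the plate's mean compound inhibition plus 3 SD, computed per plate, cut at about 22% in these data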
Large screens that a line does not name were inactive (follow-up assays come after a bar, where shown).

CC(CNC(=O)[C@@H](Cc1ccccc1)NC(=O)[C@H]1O[C@@H](n2cnc3c(=O)[nH]c(N)nc32)[C@H](O)[C@@H]1O)c1ccccc1 (stereo partly drawn)	none (no result: TAAR1 antag, TAAR1 agonist, CHO parental Ca, OX1R antag-1, GPR7 antagonist, OX1R antag-2) | Ga16 ag counter inactive | Ga16 nonsel ant inactive
COc1ccc(S(=O)(=O)Nc2ccc(S(=O)(=O)N3CCOCC3)cc2)cc1	none
Cc1ccc(S(=O)(=O)N(C)C)cc1NC(=O)C1CCCCN1S(=O)(=O)c1ccccc1 (stereo not drawn)	none (no result: GPR7 antagonist)
Cc1ccccc1OCC(=O)N1CCc2ccccc2C1	TAAR1 agonist 42.0 | TAAR1 ag confirm 88.5 | Ga16 ag counter inactive | TAAR1 desensitize inactive | Ga16 nonsel ant inactive
O=C(COc1ccccc1C(=O)O)Nc1ccc(SC(F)F)cc1	none
O=C(O)C1CCCCC1C(=O)NCCc1ccc(F)cc1 (stereo not drawn)	TAAR1 agonist 81 | TAAR1 ag confirm 93 | Ga16 ag counter inactive | TAAR1 desensitize 73 | Ga16 nonsel ant inactive
O=C(Nc1nc2ccccc2[nH]1)c1cccc(Cl)c1	none
O=C(CN(C1CCCCC1)C1CCCCC1)N1CCc2ccccc2C1	TAAR1 antag 98.8, TAAR1 agonist 95.7 | TAAR1 ag confirm 106.5 | Ga16 ag counter 21.2 | TAAR1 desensitize 105.4 | Ga16 nonsel ant 29.5
N#CC(c1ccc(O)cc1)N1CCN(C(C#N)c2ccc(O)cc2)CC1 (stereo not drawn)	none (no result: CHO parental Ca, OX1R antag-1, GPR7 antagonist, OX1R antag-2)
Cc1c(NCc2cc(Cl)ccc2O)c(=O)n(-c2ccccc2)n1C	TAAR1 agonist 50 | TAAR1 ag confirm inactive | Ga16 ag counter inactive | TAAR1 desensitize inactive | Ga16 nonsel ant inactive
CCCOC(=O)c1ccc2c(c1)C(=O)N(c1ccccc1)C2=O	TAAR1 antag 53.1, TAAR1 agonist 68.1 | TAAR1 ag confirm inactive | Ga16 ag counter inactive | TAAR1 desensitize inactive | Ga16 nonsel ant inactive
Cc1ccc(C)c(NC(=O)N2CCc3ccccc3C2)c1	TAAR1 agonist 86.3 | TAAR1 ag confirm 73.5 | Ga16 ag counter inactive | TAAR1 desensitize inactive | Ga16 nonsel ant inactive
COc1ccc(C(=O)NC(=S)NNC(=O)COc2ccccc2)cc1	TAAR1 agonist 46 | TAAR1 ag confirm 66 | Ga16 ag counter 52 | TAAR1 desensitize inactive | Ga16 nonsel ant 23
O=C1c2ccccc2NC(c2ccc(O)c(O)c2)N1c1ccccc1Cl (stereo not drawn)	none
CCC(C)(C)NC(=O)CN(C(=O)CNS(=O)(=O)c1ccc(C)cc1)c1ccc2c(c1)OCCO2	TAAR1 agonist 52 | TAAR1 ag confirm 82 | Ga16 ag counter 26 | TAAR1 desensitize inactive | Ga16 nonsel ant inactive
CCCCOCC1CN(CCCC)S(=O)(=O)c2c(cccc2Sc2ccc(OC)c(OC)c2)O1 (stereo not drawn)	none (no result: CHO parental Ca, OX1R antag-1, GPR7 antagonist, OX1R antag-2)
N=C(N)SCc1ccccc1Cl	TAAR1 agonist 72 | TAAR1 ag confirm 82 | Ga16 ag counter inactive | TAAR1 desensitize 73 | Ga16 nonsel ant inactive
O=S(=O)(c1ccc(Oc2ccc(S(=O)(=O)N(CCO)CCO)cc2)cc1)N(CCO)CCO	none
CN1C(=O)c2cccc3c(Br)ccc(c23)C1=O	none (no result: GPR7 antagonist)
Cc1nn(CCCC(=O)NCCc2ccccc2)c(=O)c2nccn12	TAAR1 agonist 44 | TAAR1 ag confirm 66 | Ga16 ag counter inactive | TAAR1 desensitize inactive | Ga16 nonsel ant inactive
O=CN/C=C/c1cccc(O)c1	none (no result: CHO parental Ca, OX1R antag-1, GPR7 antagonist, OX1R antag-2)
CC(C)C[C@H](NC(=O)c1ccc(Cl)cc1Cl)C(=O)N1CCC[C@H]1C(=O)NCc1ccccc1	none (no result: CHO parental Ca, OX1R antag-1, GPR7 antagonist, OX1R antag-2)
N#Cc1c(NCCN)nc(-c2ccccc2)c2c1CCCC2	TAAR1 agonist 54 | TAAR1 ag confirm 38 | Ga16 ag counter inactive | TAAR1 desensitize inactive | Ga16 nonsel ant inactive
COc1ccc(C(=O)NNC(=S)NC(=O)C(C)(C)C)cc1	TAAR1 antag 98, TAAR1 agonist 145, CHO parental Ca 58, OX1R antag-1 62 | TAAR1 ag confirm 106 | Ga16 ag counter 90 | TAAR1 desensitize inactive | Ga16 nonsel ant 44
O=C1NC(=O)C(=Cc2ccccc2[N+](=O)[O-])S1	none (no result: CHO parental Ca, OX1R antag-1, GPR7 antagonist, OX1R antag-2)
COc1ccc(NC(=S)N2CCCC(c3nc4ccc(C)cc4[nH]3)C2)c(OC)c1 (stereo not drawn)	TAAR1 agonist 98 | TAAR1 ag confirm inactive | Ga16 ag counter inactive | TAAR1 desensitize inactive | Ga16 nonsel ant inactive
COc1cc2[nH]c(C(=O)N3CCc4ccccc4C3)cc2c(OC)c1OC	TAAR1 agonist 44 | TAAR1 ag confirm 72 | Ga16 ag counter inactive | TAAR1 desensitize inactive | Ga16 nonsel ant inactive
Cc1nn(CC(=O)N2CCc3ccccc3C2)c(C)c1[N+](=O)[O-]	TAAR1 agonist 57.9 | TAAR1 ag confirm 68.6 | Ga16 ag counter inactive | TAAR1 desensitize inactive | Ga16 nonsel ant inactive
CCCCn1c(=O)nc2n(-c3ccccc3)c3ccccc3cc-2c1=O	none
CC1(C(=O)NC(=S)NNC(=O)c2ccncc2)CCCCC1	TAAR1 agonist 92 | TAAR1 ag confirm 70 | Ga16 ag counter 52 | TAAR1 desensitize inactive | Ga16 nonsel ant 23
COc1cccc(N2CC(C(=O)Nc3nnc(SCC(=O)NCc4ccco4)s3)CC2=O)c1 (stereo not drawn)	none
COc1ccc(CC(=O)Oc2ccccc2[N+](=O)[O-])cc1	none
FC(F)(F)c1ccc2c(c1)nc1n2CCCC1	none
OC[C@@H]1CN(CCc2ccccc2)C[C@H](n2cnc3c(N4CCOCC4)ncnc32)O1	TAAR1 agonist 61.2 (no result: CHO parental Ca, OX1R antag-1, GPR7 antagonist, OX1R antag-2) | TAAR1 ag confirm 74.2 | Ga16 ag counter inactive | TAAR1 desensitize inactive | Ga16 nonsel ant inactive
COc1ccc(C(=O)NNC(=S)NC(=O)c2cc(-c3ccccc3)nc3ccccc23)cc1	TAAR1 antag 88, TAAR1 agonist 128 | TAAR1 ag confirm 122 | Ga16 ag counter 94 | TAAR1 desensitize 95 | Ga16 nonsel ant 73
